The subject of experiment [1] is Staphylococcus aureus. Briefly: In vitro antimicrobial activity against Staphylococcus aureus was evaluated by measuring the diameter of zone of inhibition; NS denotes no significant inhibition. Format: functional, organism-based. The procedure, abridged:
(§1)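 Disc diffusion on nutrient agar seeded with the bacterium: glass microfiber discs (0.6 cm) saturated with 0.2 mL of aqueous compound solutions at different concentrations; incubation at 37°C for 48 h; diameter of growth-inhibition zone read in millimetres.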

The subject of experiment [2] is Pseudomonas aeruginosa. In words: In vitro antimicrobial activity against Pseudomonas aeruginosa was evaluated by measuring the diameter of zone of inhibition; NS denotes no significant inhibition. Format: functional, organism-based. In a few lines: as §1
Experiment [3] has as its system Candida albicans. Briefly: In vitro antifungal activity against Candida albicans was evaluated by measuring the diameter of zone of inhibition; NS denotes no significant inhibition. Format: functional, organism-based. In a few lines: (§2)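 Disc diffusion: glass microfiber discs (0.6 cm) saturated with 0.2 mL of aqueous compound solutions at various concentrations, placed on malt extract agar seeded with the yeast; plates incubated at 28°C for 96 h; inhibition zone diameter measured in mm.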

For experiment [4], the system named is Escherichia coli. In words: In vitro antimicrobial activity against Escherichia coli was evaluated by measuring the diameter of zone of inhibition; NS denotes no significant inhibition. Format: functional, organism-based. In a few lines:
as §1

In experiment [5] the test system is Candida albicans. In words: In vitro antifungal activity against Candida albicans was evaluated by measuring the diameter of zone of inhibition. Format: functional. In a few lines:
as §2

Experiment [6] has as its system Staphylococcus aureus. Briefly: In vitro antimicrobial activity against Staphylococcus aureus was evaluated by measuring the diameter of zone of inhibition. It counts as functional. In a few lines: as §1
For experiment [7], the system named is Escherichia coli. Briefly: In vitro antimicrobial activity against Escherichia coli was evaluated by measuring the diameter of zone of inhibition. Format: functional. The procedure, abridged: as §1
For experiment [8], the system named is Pseudomonas aeruginosa. Briefly: In vitro antimicrobial activity against Pseudomonas aeruginosa was evaluated by measuring the diameter of zone of inhibition. It counts as functional. The procedure, abridged: as §1

For 27 compounds, Inhibition results are on record in ChEMBL document CHEMBL1137886, “Pyridazine derivatives and related compounds. Part 13: Synthesis and antimicrobial activity of some pyridazino[3',4':3,4]pyrazolo[5,1-c]-1,2,4-triazines” (2004).

For the compound `O=C(NNc1ccccc1)c1nnc2c3c(-c4ccccc4)c(-c4ccccc4)nnc3nn2c1-c1ccccc1`, the Inhibition result in experiment [1], in experiment [2], in experiment [3] and in experiment [4] was “No inhibition” each time.

For the compound `Cc1c(C(=O)N/N=C/c2ccccc2)nnc2c3c(-c4ccccc4)c(-c4ccccc4)nnc3nn12`, the Inhibition result in experiment [1], in experiment [2], in experiment [3] and in experiment [4] was “No inhibition” each time.

As to `c1ccc(-c2nnc3nn4c(-c5ccccc5)cnnc4c3c2-c2ccccc2)cc1`, the Inhibition result in experiment [1], in experiment [2], in experiment [3] and in experiment [4] was “No inhibition” each time.

The compound `Cc1ccc(/C=N/NC(=O)c2nnc3c4c(-c5ccccc5)c(-c5ccccc5)nnc4nn3c2C)s1` gave an Inhibition in experiment [5] of 2 mm.

In the case of `Cc1c(C(=O)O)nnc2c3c(-c4ccccc4)c(-c4ccccc4)nnc3nn12`, the Inhibition entry in experiment [1], in experiment [2], in experiment [3] and in experiment [4] was “No inhibition” in each case.

For `Cc1c(/C(=N/N)c2ccccc2)nnc2c3c(-c4ccccc4)c(-c4ccccc4)nnc3nn12`, the Inhibition entry in experiment [1], in experiment [2], in experiment [3] and in experiment [4] was “No inhibition” in each case.

Take `Cc1ccc(/C=N/NC(=O)c2nnc3c4c(-c5ccccc5)c(-c5ccccc5)nnc4nn3c2C)o1`: the Inhibition result in experiment [1], in experiment [2], in experiment [3] and in experiment [4] was “No inhibition” in each case.

As for `Cc1c(C(=O)N/N=C/c2cccs2)nnc2c3c(-c4ccccc4)c(-c4ccccc4)nnc3nn12`, the Inhibition in experiment [6] and in experiment [7] was 2 mm throughout.

As for `CC(=O)c1nnc2c3c(-c4ccccc4)c(-c4ccccc4)nnc3nn2c1C`, the Inhibition in experiment [6] is 4 mm; in experiment [5], 3 mm.

For the compound `C/C(=N\NC(N)=O)c1nnc2c3c(-c4ccccc4)c(-c4ccccc4)nnc3nn2c1C`, the Inhibition result in experiment [1], in experiment [2], in experiment [3] and in experiment [4] was “No inhibition” in each case.

Regarding `Cc1c(/C(=N/Nc2ccccc2)c2ccccc2)nnc2c3c(-c4ccccc4)c(-c4ccccc4)nnc3nn12`, the Inhibition entry in experiment [1], in experiment [2], in experiment [3] and in experiment [4] was “No inhibition” in each case.

`Cc1c(/C(=N/NC(N)=O)c2ccccc2)nnc2c3c(-c4ccccc4)c(-c4ccccc4)nnc3nn12`: the Inhibition in experiment [6] came to 4 mm; in experiment [8] it was 2 mm; in experiment [7], 3 mm.

Regarding `COc1ccc(/C=N/NC(=O)c2nnc3c4c(-c5ccccc5)c(-c5ccccc5)nnc4nn3c2C)cc1`, the Inhibition in experiment [6] was 3 mm.

`Cc1c(C(=O)N/N=C/c2ccc([N+](=O)[O-])cc2)nnc2c3c(-c4ccccc4)c(-c4ccccc4)nnc3nn12`: the Inhibition in experiment [7] was found to be 5 mm.

With `Cc1c(C(=O)N/N=C/c2ccc(Cl)cc2)nnc2c3c(-c4ccccc4)c(-c4ccccc4)nnc3nn12`, the Inhibition result in experiment [1], in experiment [2], in experiment [3] and in experiment [4] was “No inhibition” each time.

On to `CCOC(=O)c1nnc2c3c(-c4ccccc4)c(-c4ccccc4)nnc3nn2c1C`, for which the Inhibition result in experiment [1], in experiment [2], in experiment [3] and in experiment [4] was “No inhibition” in each case.

For `CCOC(=O)c1nnc2c3c(-c4ccccc4)c(-c4ccccc4)nnc3nn2c1-c1ccccc1`, the Inhibition entry in experiment [1], in experiment [2], in experiment [3] and in experiment [4] was “No inhibition” each time.

As to `Cc1c(C(=O)N/N=C/c2ccc[nH]2)nnc2c3c(-c4ccccc4)c(-c4ccccc4)nnc3nn12`, the Inhibition in experiment [7] was found to be 2 mm.

Turning to `NC(=O)NNC(=O)c1nnc2c3c(-c4ccccc4)c(-c4ccccc4)nnc3nn2c1-c1ccccc1`, the Inhibition result in experiment [1], in experiment [2], in experiment [3] and in experiment [4] was “No inhibition” each time.

Take `Cc1c(C(=O)NNc2ccccc2)nnc2c3c(-c4ccccc4)c(-c4ccccc4)nnc3nn12`: the Inhibition result in experiment [1], in experiment [2], in experiment [3] and in experiment [4] was “No inhibition” in each case.

Consider `O=C(O)c1nnc2c3c(-c4ccccc4)c(-c4ccccc4)nnc3nn2c1-c1ccccc1`, for which the Inhibition entry in experiment [1], in experiment [2], in experiment [3] and in experiment [4] was “No inhibition” in each case.

As to `Cc1c(C(=O)NNC(N)=O)nnc2c3c(-c4ccccc4)c(-c4ccccc4)nnc3nn12`, the Inhibition result in experiment [1], in experiment [2], in experiment [3] and in experiment [4] was “No inhibition” in each case.

For `Cc1c(C(=O)N/N=C/c2cccn2C)nnc2c3c(-c4ccccc4)c(-c4ccccc4)nnc3nn12`, the Inhibition result in experiment [1], in experiment [2], in experiment [3] and in experiment [4] was “No inhibition” in each case.

For `NNC(=O)c1nnc2c3c(-c4ccccc4)c(-c4ccccc4)nnc3nn2c1-c1ccccc1`, the Inhibition result in experiment [1], in experiment [2], in experiment [3] and in experiment [4] was “No inhibition” in each case.

In the case of `Cc1cnnc2c3c(-c4ccccc4)c(-c4ccccc4)nnc3nn12`, the Inhibition result in experiment [1], in experiment [2], in experiment [3] and in experiment [4] was “No inhibition” each time.

Take `Cc1c(C(=O)N/N=C/c2ccco2)nnc2c3c(-c4ccccc4)c(-c4ccccc4)nnc3nn12`: the Inhibition in experiment [7] was 2 mm.

In the case of `Cc1c(C(=O)N/N=C/c2ccc3ccccc3c2)nnc2c3c(-c4ccccc4)c(-c4ccccc4)nnc3nn12`, the Inhibition result in experiment [1], in experiment [2], in experiment [3] and in experiment [4] was “No inhibition” in each case.
